Measurements: ChEMBL document CHEMBL1141660, “Synthesis and antimycobacterial evaluation of substituted pyrazinecarboxamides” (Eur J Med Chem, 2008)
In brackets after ≈: the same amount, converted by molar mass.

Assays:
[1] = system: Mycobacterium tuberculosis; assay: Antimicrobial activity against Mycobacterium tuberculosis H37Rv ATCC 27294 at 6.25 ug/mL by microplate alamar blue assay; type: functional
Chlorella vulgaris [2] = assay: Antialagal activity against Chlorella vulgaris Beji assessed as reduction in chlorophyll content after 7 days; type: functional, organism-based; conditions: 168 h
Method in brief: (§1)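 Chlorella cultures with compound added from DMSO (final ≤0.25%), against controls carrying the same DMSO level. Chlorophyll content was read relative to the control. Results are given either as IC50 (concentration giving a 50% drop in chlorophyll) or as percent of control across the 0.83–100 concentration range, with S.D.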

[3] = Inhibition of photosynthetic electron transport in Spinacia oleracea chloroplasts assessed as photoreduction of 2,6-dicholorophenol-indophenol measured by decrease in oxygen evolution rate; type: functional
Method in brief: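 Chloroplast suspension (chlorophyll 30 mg/L) in 0.02 mol/L phosphate buffer, pH 7.2, with 0.4 mol/L sucrose, 0.005 mol/L MgCl2 and 0.015 mol/L NaCl. Samples were lit by a halogen lamp (~100 W/m², 10 cm, 4-cm water filter) at 22 °C. Electron transport was followed as DCPIP photoreduction. IC50 is the molar concentration halving oxygen evolution versus the untreated control.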

[4] = system: Mycobacterium tuberculosis; assay: Antimicrobial activity against Mycobacterium tuberculosis H37Rv ATCC 27294 by microplate alamar blue assay; type: functional
[5] = Selectivity index, ratio of MIC Mycobacterium tuberculosis H37Rv ATCC 27294 to IC50 for african green monkey Vero cells; type: functional
Chlorella vulgaris [6] = assay: Antialagal activity against Chlorella vulgaris Beji assessed as reduction in chlorophyll content after 7 days at 0.83 to 100 umol/L; type: functional; design: scale not given: the % may be the effect or the level left; method in brief: as §1
Vero = assay: Cytotoxicity against african green monkey Vero cells after 72 hrs by MTT assay; type: cell-based; conditions: Chlorocebus sabaeus
Method in brief: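 Secondary screen in VERO cells. Viability was read with the CellTiter 96 non-radioactive cell proliferation assay.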

[7] = system: Trichophyton mentagrophytes; assay: Antifungal activity against Trichophyton mentagrophytes after 120 hrs; type: functional
[8] = system: Trichophyton mentagrophytes; assay: Antifungal activity against Trichophyton mentagrophytes after 72 hrs; type: functional

| SMILES | inhibition at 6.25 µg/mL [1] | IC50 (Chlorella vulgaris [2]) | IC50 [3] | MIC [4] | Ratio [5] | Activity (Chlorella vulgaris [6]) | IC50 (Vero) | MIC [7] | MIC [8] |
| --- | --- | --- | --- | --- | --- | --- | --- | --- | --- |
| Cc1ccc(NC(=O)c2cncc(Cl)n2)cc1 | 71% | 37.4 µM | 1520 µM |  |  |  |  |  |  |
| CC(C)(C)c1cnc(C(=O)Nc2ccccc2C(F)(F)F)cn1 | 7% | 32.9 µM | 55 µM |  |  |  |  |  |  |
| O=C(Nc1cccc(C(F)(F)F)c1)c1cncc(Cl)n1 | 77% | 12.1 µM | 229 µM |  |  |  |  |  |  |
| O=C(Nc1cccc(C(F)(F)F)c1)c1cnccn1 | 99% |  | 130 µM | 6.25 µg/mL (≈ 23.4 µM) | >10 | 91.5% | > 62.5 µg/mL |  |  |
| O=C(Nc1ccc(F)cc1)c1cncc(Cl)n1 | 44% | 32.3 µM | 384 µM |  |  |  |  |  |  |
| CC(C)(C)c1ncc(C(=O)Nc2ccc(F)cc2)nc1Cl | 15% |  | 103 µM |  |  | 101.6% |  |  |  |
| O=C(Nc1ccccc1C(F)(F)F)c1cnccn1 | 31% |  | 376 µM |  |  | 91.7% |  |  |  |
| CC(C)(C)c1ncc(C(=O)Nc2cccc(C(F)(F)F)c2)nc1Cl | 95% |  | 173 µM | 3.13 µg/mL (≈ 8.75 µM) | >3.2 | 90.1% | > 10 µg/mL |  |  |
| CC(C)(C)c1ncc(C(=O)Nc2ccccc2C(F)(F)F)nc1Cl | 6% |  | 205 µM |  |  | 94.4% |  |  |  |
| NC(=O)c1cnccn1 [PYRAZINAMIDE] |  |  |  | 12.5 µg/mL (≈ 102 µM) |  |  |  |  |  |
| Cc1ccc(NC(=O)c2cnc(C(C)(C)C)c(Cl)n2)cc1 | 0% |  | 73 µM |  |  | 92.9% |  |  |  |
| O=C(Nc1ccc(F)cc1)c1cnccn1 | 0% |  | 480 µM |  |  | 89.9% |  |  |  |
| O=C(Nc1ccccc1C(F)(F)F)c1cncc(Cl)n1 | 26% |  | 557 µM |  |  | 87.8% |  |  |  |
| O=C(Nc1cc(O)ccc1Cl)c1cncc(Cl)n1 | 15% |  | 624 µM |  |  | 103% |  |  |  |
| Cc1ccc(NC(=O)c2cnccn2)cc1 | 86% | 70.9 µM | 1480 µM |  |  |  |  |  |  |
| CC(C)(C)c1cnc(C(=O)Nc2ccc(F)cc2)cn1 | 25% |  | 524 µM |  |  | 94.5% |  |  |  |
| CC(C)(C)c1cnc(C(=O)Nc2cccc(C(F)(F)F)c2)cn1 | 23% |  | 283 µM |  |  | 85.2% |  | 62.5 µM (≈ 20.2 µg/mL) | 62.5 µM (≈ 20.2 µg/mL) |
| CN(C)C(=O)Nc1ccc(Cl)c(Cl)c1 [DCMU] |  | 7.3 µM | 1.9 µM |  |  |  |  |  |  |
| CC(C)(C)c1ncc(C(=O)Nc2cc(O)ccc2Cl)nc1Cl | 0% |  | 625 µM |  |  | 98% |  |  |  |
| Cc1ccc(NC(=O)c2cnc(C(C)(C)C)cn2)cc1 | 61% |  | 164 µM |  |  | 91.8% |  |  |  |
| CC(C)(C)c1cnc(C(=O)Nc2cc(O)ccc2Cl)cn1 | 0% |  |  |  |  | 122% |  |  |  |
| O=C(Nc1cc(O)ccc1Cl)c1cnccn1 | 0% |  | 722 µM |  |  | 97.1% |  |  |  |
